Measurements as given in ChEMBL document CHEMBL5724801, “EUbOPEN Chemogenomics Library - Multiplex” (2024).
“And” between values parts separate entries of the source, which are not always exact repeats. Identical values can stand only once.

Test system: HEK-293T
Experiment: Multiplex assay against HEK293T
Format: toxicity, cell-based
Conditions: human
Procedure, shortened: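 Per cents of healthy-nucleus cells form the tubulin, mitochondrial-mass and membrane-permeability phenotype values. Live cells were stained at seeding with Hoechst33342, BioTracker Green Microtubule Cytoskeleton Dye, MitoTracker Red and Annexin V Alexa Fluor 680. After compound addition they were imaged on a CQ1 microscope at 37°C and 5% CO2, and CellPathfinder machine-learning gating split them into Hoechst high-intensity objects or normal cells, normal cells into healthy, pyknosed or fragmented nuclei, and pyknosed cells into mitotic or apoptotic.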

[1] = 12 h, 1 µM, compound concentration 1 uM
[2] = 12 h, 10 µM, compound concentration 10 uM
[3] = 24 h, 1 µM, compound concentration 1 uM
[4] = 24 h, 10 µM, compound concentration 10 uM
[5] = 48 h, 1 µM, compound concentration 1 uM
[6] = 48 h, 10 µM, compound concentration 10 uM

## CN1CCC(C(=O)c2cccc(NC(=O)c3c(F)cc(F)cc3F)n2)CC1
[1]
  Population Apoptotic (%): 32% and 52%
  Population Fragmented Nuclei (%): 5%
  Population Healthy Nuclei (%): 82%
  Population Hoechst High Intensity Objects (%): 8% and 7%
  Population Membrane Permeable-Phenotype (%): 0%
  Population Mitochondria Different-Phenotype (%): 51% and 59%
  Population Mitotic Cells (%): 67% and 47%
  Population Normal (%): 91% and 92%
  Population Pyknosed Nuclei (%): 11% and 12%
  Population Tubulin-Different-Phenotype (%): 31% and 20%
  Total Cell Count: 396 and 352
[2]
  Population Apoptotic (%): 52% and 53%
  Population Fragmented Nuclei (%): 6%
  Population Healthy Nuclei (%): 80%
  Population Hoechst High Intensity Objects (%): 8% and 10%
  Population Membrane Permeable-Phenotype (%): 1% and 0%
  Population Mitochondria Different-Phenotype (%): 55% and 77%
  Population Mitotic Cells (%): 47% and 46%
  Population Normal (%): 91% and 89%
  Population Pyknosed Nuclei (%): 12% and 13%
  Population Tubulin-Different-Phenotype (%): 50%
  Total Cell Count: 445 and 401
[3]
  Population Apoptotic (%): 26% and 42%
  Population Fragmented Nuclei (%): 11% and 8%
  Population Healthy Nuclei (%): 74% and 83%
  Population Hoechst High Intensity Objects (%): 4% and 3%
  Population Membrane Permeable-Phenotype (%): 0%
  Population Mitochondria Different-Phenotype (%): 30% and 39%
  Population Mitotic Cells (%): 73% and 57%
  Population Normal (%): 95% and 96%
  Population Pyknosed Nuclei (%): 13% and 7%
  Population Tubulin-Different-Phenotype (%): 20% and 17%
  Total Cell Count: 504 and 478
[4]
  Population Apoptotic (%): 25% and 52%
  Population Fragmented Nuclei (%): 10% and 8%
  Population Healthy Nuclei (%): 76% and 81%
  Population Hoechst High Intensity Objects (%): 6% and 8%
  Population Membrane Permeable-Phenotype (%): 0%
  Population Mitochondria Different-Phenotype (%): 48% and 64%
  Population Mitotic Cells (%): 75% and 47%
  Population Normal (%): 93% and 91%
  Population Pyknosed Nuclei (%): 13% and 9%
  Population Tubulin-Different-Phenotype (%): 41% and 34%
  Total Cell Count: 583 and 467
[5]
  Population Apoptotic (%): 22% and 34%
  Population Fragmented Nuclei (%): 11% and 9%
  Population Healthy Nuclei (%): 80% and 84%
  Population Hoechst High Intensity Objects (%): 3%
  Population Membrane Permeable-Phenotype (%): 1%
  Population Mitochondria Different-Phenotype (%): 19% and 24%
  Population Mitotic Cells (%): 77% and 65%
  Population Normal (%): 96%
  Population Pyknosed Nuclei (%): 7% and 5%
  Population Tubulin-Different-Phenotype (%): 12% and 10%
  Total Cell Count: 884 and 692
[6]
  Population Apoptotic (%): 30% and 28%
  Population Fragmented Nuclei (%): 13% and 10%
  Population Healthy Nuclei (%): 79% and 81%
  Population Hoechst High Intensity Objects (%): 4% and 7%
  Population Membrane Permeable-Phenotype (%): 0%
  Population Mitochondria Different-Phenotype (%): 35% and 42%
  Population Mitotic Cells (%): 69% and 71%
  Population Normal (%): 95% and 92%
  Population Pyknosed Nuclei (%): 7%
  Population Tubulin-Different-Phenotype (%): 23% and 25%
  Total Cell Count: 803 and 671

## COc1c(C)cc(NC(=O)c2nn(Cc3ccc(F)cc3)c3c2CN(C(=O)c2ccc[nH]2)C[C@]3(C)C(N)=O)cc1C
[1]
  Population Apoptotic (%): 42% and 38%
  Population Fragmented Nuclei (%): 6% and 7%
  Population Healthy Nuclei (%): 79% and 75%
  Population Hoechst High Intensity Objects (%): 7% and 5%
  Population Membrane Permeable-Phenotype (%): 0%
  Population Mitochondria Different-Phenotype (%): 51% and 58%
  Population Mitotic Cells (%): 57% and 61%
  Population Normal (%): 92% and 94%
  Population Pyknosed Nuclei (%): 13% and 17%
  Population Tubulin-Different-Phenotype (%): 36% and 29%
  Total Cell Count: 426 and 304
[2]
  Population Apoptotic (%): 67% and 59%
  Population Fragmented Nuclei (%): 4% and 6%
  Population Healthy Nuclei (%): 77% and 71%
  Population Hoechst High Intensity Objects (%): 13%
  Population Membrane Permeable-Phenotype (%): 0%
  Population Mitochondria Different-Phenotype (%): 90% and 95%
  Population Mitotic Cells (%): 32% and 40%
  Population Normal (%): 86%
  Population Pyknosed Nuclei (%): 17% and 21%
  Population Tubulin-Different-Phenotype (%): 62% and 63%
  Total Cell Count: 383 and 285
[3]
  Population Apoptotic (%): 21% and 51%
  Population Fragmented Nuclei (%): 7% and 5%
  Population Healthy Nuclei (%): 80% and 86%
  Population Hoechst High Intensity Objects (%): 4%
  Population Membrane Permeable-Phenotype (%): 0%
  Population Mitochondria Different-Phenotype (%): 30% and 43%
  Population Mitotic Cells (%): 78% and 48%
  Population Normal (%): 95%
  Population Pyknosed Nuclei (%): 12% and 7%
  Population Tubulin-Different-Phenotype (%): 24% and 16%
  Total Cell Count: 574 and 422
[4]
  Population Apoptotic (%): 53% and 67%
  Population Fragmented Nuclei (%): 6% and 5%
  Population Healthy Nuclei (%): 73% and 74%
  Population Hoechst High Intensity Objects (%): 11% and 15%
  Population Membrane Permeable-Phenotype (%): 0%
  Population Mitochondria Different-Phenotype (%): 91% and 92%
  Population Mitotic Cells (%): 46% and 32%
  Population Normal (%): 88% and 84%
  Population Pyknosed Nuclei (%): 19%
  Population Tubulin-Different-Phenotype (%): 61% and 56%
  Total Cell Count: 403 and 313
[5]
  Population Apoptotic (%): 21% and 39%
  Population Fragmented Nuclei (%): 11% and 12%
  Population Healthy Nuclei (%): 81%
  Population Hoechst High Intensity Objects (%): 2% and 3%
  Population Membrane Permeable-Phenotype (%): 1%
  Population Mitochondria Different-Phenotype (%): 25% and 28%
  Population Mitotic Cells (%): 78% and 60%
  Population Normal (%): 97% and 96%
  Population Pyknosed Nuclei (%): 6%
  Population Tubulin-Different-Phenotype (%): 18% and 9%
  Total Cell Count: 920 and 652
[6]
  Population Apoptotic (%): 60% and 80%
  Population Fragmented Nuclei (%): 8% and 9%
  Population Healthy Nuclei (%): 76% and 81%
  Population Hoechst High Intensity Objects (%): 14% and 10%
  Population Membrane Permeable-Phenotype (%): 0%
  Population Mitochondria Different-Phenotype (%): 93% and 90%
  Population Mitotic Cells (%): 39% and 19%
  Population Normal (%): 85% and 89%
  Population Pyknosed Nuclei (%): 15% and 9%
  Population Tubulin-Different-Phenotype (%): 66% and 59%
  Total Cell Count: 467 and 376

## COc1cc(C(=O)N2CC[C@@H](O)[C@@H](N)C2)cc2nc(-c3cc4ccccc4n3CC3CC3)n(C)c12.Cl
[1]
  Population Apoptotic (%): 48% and 70%
  Population Fragmented Nuclei (%): 6% and 2%
  Population Healthy Nuclei (%): 79% and 77%
  Population Hoechst High Intensity Objects (%): 10% and 15%
  Population Membrane Permeable-Phenotype (%): 0%
  Population Mitochondria Different-Phenotype (%): 56% and 71%
  Population Mitotic Cells (%): 51% and 29%
  Population Normal (%): 89% and 84%
  Population Pyknosed Nuclei (%): 13% and 20%
  Population Tubulin-Different-Phenotype (%): 52% and 37%
  Total Cell Count: 398 and 281
[2]
  Population Apoptotic (%): 71%
  Population Fragmented Nuclei (%): 5% and 4%
  Population Healthy Nuclei (%): 66% and 80%
  Population Hoechst High Intensity Objects (%): 21% and 18%
  Population Membrane Permeable-Phenotype (%): 0% and 2%
  Population Mitochondria Different-Phenotype (%): 90% and 88%
  Population Mitotic Cells (%): 28%
  Population Normal (%): 78% and 81%
  Population Pyknosed Nuclei (%): 28% and 15%
  Population Tubulin-Different-Phenotype (%): 79% and 72%
  Total Cell Count: 260 and 350
[3]
  Population Apoptotic (%): 42% and 60%
  Population Fragmented Nuclei (%): 9% and 7%
  Population Healthy Nuclei (%): 77% and 79%
  Population Hoechst High Intensity Objects (%): 6% and 12%
  Population Membrane Permeable-Phenotype (%): 0%
  Population Mitochondria Different-Phenotype (%): 42% and 64%
  Population Mitotic Cells (%): 57% and 39%
  Population Normal (%): 93% and 87%
  Population Pyknosed Nuclei (%): 13% and 12%
  Population Tubulin-Different-Phenotype (%): 33% and 30%
  Total Cell Count: 527 and 363
[4]
  Population Apoptotic (%): 58% and 65%
  Population Fragmented Nuclei (%): 8% and 6%
  Population Healthy Nuclei (%): 70% and 78%
  Population Hoechst High Intensity Objects (%): 18% and 21%
  Population Membrane Permeable-Phenotype (%): 0%
  Population Mitochondria Different-Phenotype (%): 94% and 92%
  Population Mitotic Cells (%): 41% and 34%
  Population Normal (%): 81% and 78%
  Population Pyknosed Nuclei (%): 20% and 15%
  Population Tubulin-Different-Phenotype (%): 78% and 74%
  Total Cell Count: 312 and 411
[5]
  Population Apoptotic (%): 24% and 64%
  Population Fragmented Nuclei (%): 9%
  Population Healthy Nuclei (%): 79% and 80%
  Population Hoechst High Intensity Objects (%): 5% and 7%
  Population Membrane Permeable-Phenotype (%): 0%
  Population Mitochondria Different-Phenotype (%): 37% and 48%
  Population Mitotic Cells (%): 75% and 36%
  Population Normal (%): 94% and 92%
  Population Pyknosed Nuclei (%): 10%
  Population Tubulin-Different-Phenotype (%): 28% and 22%
  Total Cell Count: 816 and 520
[6]
  Population Apoptotic (%): 76%
  Population Fragmented Nuclei (%): 13%
  Population Healthy Nuclei (%): 68% and 75%
  Population Hoechst High Intensity Objects (%): 18% and 23%
  Population Membrane Permeable-Phenotype (%): 0%
  Population Mitochondria Different-Phenotype (%): 89% and 87%
  Population Mitotic Cells (%): 23%
  Population Normal (%): 81% and 76%
  Population Pyknosed Nuclei (%): 17% and 10%
  Population Tubulin-Different-Phenotype (%): 81% and 74%
  Total Cell Count: 386 and 467
